We go through two compounds from ChEMBL document CHEMBL1921669, “In vivo PET imaging of histone deacetylases by 18F-suberoylanilide hydroxamic acid (18F-SAHA)” (J Med Chem, 2011).

Molecules are shown by their SMILES.

Data set [1] relates to Blood. Put plainly: Biodistribution in C57BL/6 mouse blood at 241 +/- 18 uCi, iv. It counts as ADME, organism-based. To be noted: in vivo. Summed up:
(§1)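 Six C57BL/6 mice got the 18F tracer by tail-vein iv injection. Groups were sacrificed at 1 h (n = 3) and 3 h (n = 3) after dosing. Tissues were excised and weighed, and 18F activity was counted by gamma counter. Values are expressed as % injected dose per gram of tissue.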

The subject of data set [2] is Nucleic Acid. The data set can be described thus: Ratio of drug uptake in tumor to muscle in human A2780 cells xenografted Nu/Nu mouse at 2 mg in 100 uL of 60% PEG400 40% water, ip after 3 hrs by PET-CT analysis. In kind it is ADME, organism-based. The following applies: in vivo. Summed up: (§2)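 Nu/Nu mice (n = 5) bearing subcutaneous flank A2780 human ovarian cancer xenografts (10⁶ cells in Matrigel per flank), imaged 10 days after implantation. ¹⁸F-labelled tracer PET-CT under isoflurane anaesthesia (1.5%, O₂ 2 L/min), each acquisition ~80 min. […] Read-out: tumor/muscle uptake ratio.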
A general note: In xenograft studies the graft and the host belong to different species.

In data set [3] the test system is Liver. Put plainly: Biodistribution in C57BL/6 mouse liver at 241 +/- 18 uCi, iv. In kind it is ADME, organism-based. The following applies: in vivo. The method in brief:
as §1

Data set [4] has as its system Kidney. The data set can be described thus: Biodistribution in C57BL/6 mouse kidney at 241 +/- 18 uCi, iv. It counts as ADME, organism-based. The following applies: in vivo. Summed up: as §1
The test system of data set [5] is Mus musculus. Put plainly: Biodistribution in human A2780 cells xenografted Nu/Nu mouse tumor at 2 mg in 100 uL of 60% PEG400 40% water, ip by PET-CT analysis. It counts as ADME, organism-based, Neoplasm. To be noted: in vivo, TDE = time-dependent effect. Summed up:
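Nu/Nu mice (n = 5) carried subcutaneous A2780 human ovarian cancer implants (10⁶ cells in Matrigel per flank) and were imaged 10 days later under isoflurane 1.5%. The 18F tracer was scanned by PET-CT (about 80 min acquisition) before and after competition. […] Read-out was the tumor/muscle ratio.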

In data set [6] the test system is Mus musculus. Put plainly: Biodistribution in C57BL/6 mouse whole blood at 243 +/- 25 uCi, iv using […] dimethylacetamide, 10% Solutol HS15, 80% PBS formulation. The following applies: in vivo. In kind it is ADME, organism-based. The method in brief: (§3)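 The 18F tracer was given to C57BL/6 mice by tail-vein iv bolus, n = 3 per vehicle. Vehicles were 60% PEG400 in water, 10% DMSO in water, or 20% DMAC:Solutol (1:1) in saline. Serial retro-orbital blood was drawn into tared capillary tubes, weighed and gamma-counted to give the blood time-activity curve.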

For data set [7], the system named is Mus musculus. The data set can be described thus: Biodistribution in C57BL/6 mouse whole blood at 243 +/- 25 uCi, iv using 60% PEG400, 40% water formulation. In kind it is ADME, organism-based. The following applies: in vivo. The method in brief:
as §3

The subject of data set [8] is Brain. Put plainly: Biodistribution in C57BL/6 mouse brain at 241 +/- 18 uCi, iv. The following applies: in vivo. In kind it is ADME, organism-based. Summed up: as §1
Data set [9] concerns Mus musculus. The data set can be described thus: Biodistribution in C57BL/6 mouse thymus at 241 +/- 18 uCi, iv. To be noted: in vivo. In kind it is ADME, organism-based. Summed up:
as §1

For data set [10], the system named is Nucleic Acid. The data set can be described thus: Ratio of drug uptake in tumor to muscle in human A2780 cells xenografted Nu/Nu mouse at 2 mg in 100 uL of 60% PEG400 40% water, ip administered as 2 dose every 24 hrs interval measured after 3 hrs of post last dose by PET-CT analysis. It counts as ADME, organism-based. To be noted: in vivo. The method in brief: as §2

Data set [11] relates to Heart. The data set can be described thus: Biodistribution in C57BL/6 mouse heart at 241 +/- 18 uCi, iv. It counts as ADME, organism-based. To be noted: in vivo. Summed up: as §1
Data set [12] is described as follows: Initial half life in iv dosed mouse plasma. It counts as ADME, organism-based. To be noted: read-out: alphat1/2.
The test system of data set [13] is Mus musculus. Put plainly: Biodistribution in C57BL/6 mouse whole blood at 243 +/- 25 uCi, iv using 10% DMSO, 90% water formulation. It counts as ADME, organism-based. To be noted: in vivo. The method in brief:
as §3

The target in data set [14] is Histone deacetylase 1 (Homo sapiens, UniProt Q13547). Put plainly: Inhibition of human recombinant full-length HDAC1 using fluorophore conjugated substrate by fluorescence assay.
Data set [15] deals with Histone deacetylase 3 (Homo sapiens, UniProt O15379). The data set can be described thus: Inhibition of human recombinant full-length HDAC3 using fluorophore conjugated substrate by fluorescence assay.
Data set [16] deals with T1, Protein deacetylase HDAC6 (Homo sapiens, UniProt Q9UBN7).
T1 sequence (Q9UBN7 whole entry): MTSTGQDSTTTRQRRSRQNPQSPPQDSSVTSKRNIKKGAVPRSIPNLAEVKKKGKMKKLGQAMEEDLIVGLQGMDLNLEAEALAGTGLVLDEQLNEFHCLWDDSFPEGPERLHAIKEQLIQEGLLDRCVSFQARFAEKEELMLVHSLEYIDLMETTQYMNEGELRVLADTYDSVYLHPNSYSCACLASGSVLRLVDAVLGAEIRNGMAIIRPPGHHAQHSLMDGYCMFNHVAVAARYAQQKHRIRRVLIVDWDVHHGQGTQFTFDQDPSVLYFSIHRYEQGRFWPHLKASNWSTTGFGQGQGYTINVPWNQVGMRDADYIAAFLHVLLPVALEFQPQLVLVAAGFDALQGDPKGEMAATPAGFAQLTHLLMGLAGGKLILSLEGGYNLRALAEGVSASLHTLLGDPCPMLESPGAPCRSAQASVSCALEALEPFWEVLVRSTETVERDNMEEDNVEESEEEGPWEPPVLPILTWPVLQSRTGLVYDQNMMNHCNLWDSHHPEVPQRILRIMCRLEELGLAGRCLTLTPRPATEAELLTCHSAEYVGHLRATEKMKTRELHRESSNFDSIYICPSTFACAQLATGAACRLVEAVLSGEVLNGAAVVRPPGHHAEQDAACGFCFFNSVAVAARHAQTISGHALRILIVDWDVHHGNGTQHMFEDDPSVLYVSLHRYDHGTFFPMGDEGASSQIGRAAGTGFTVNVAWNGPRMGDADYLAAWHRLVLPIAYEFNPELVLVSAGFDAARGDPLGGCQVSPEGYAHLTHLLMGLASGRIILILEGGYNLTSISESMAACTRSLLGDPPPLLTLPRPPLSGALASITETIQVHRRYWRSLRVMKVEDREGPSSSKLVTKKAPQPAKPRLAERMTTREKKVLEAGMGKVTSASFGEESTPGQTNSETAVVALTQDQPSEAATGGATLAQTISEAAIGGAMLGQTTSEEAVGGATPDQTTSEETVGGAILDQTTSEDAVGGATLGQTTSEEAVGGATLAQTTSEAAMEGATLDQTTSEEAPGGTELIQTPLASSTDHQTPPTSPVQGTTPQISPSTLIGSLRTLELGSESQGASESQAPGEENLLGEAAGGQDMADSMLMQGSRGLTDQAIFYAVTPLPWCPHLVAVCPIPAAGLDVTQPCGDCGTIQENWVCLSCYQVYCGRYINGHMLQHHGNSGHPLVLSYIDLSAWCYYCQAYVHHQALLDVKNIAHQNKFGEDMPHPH
The data set can be described thus: Inhibition of human recombinant full-length HDAC6 using fluorophore conjugated substrate by fluorescence assay.

Data set [17] concerns the target Histone deacetylase 2 (Homo sapiens, UniProt Q92769). Put plainly: Inhibition of human recombinant full-length HDAC2 using fluorophore conjugated substrate by fluorescence assay.

Sequence of Histone deacetylase 2 (Q92769 whole entry): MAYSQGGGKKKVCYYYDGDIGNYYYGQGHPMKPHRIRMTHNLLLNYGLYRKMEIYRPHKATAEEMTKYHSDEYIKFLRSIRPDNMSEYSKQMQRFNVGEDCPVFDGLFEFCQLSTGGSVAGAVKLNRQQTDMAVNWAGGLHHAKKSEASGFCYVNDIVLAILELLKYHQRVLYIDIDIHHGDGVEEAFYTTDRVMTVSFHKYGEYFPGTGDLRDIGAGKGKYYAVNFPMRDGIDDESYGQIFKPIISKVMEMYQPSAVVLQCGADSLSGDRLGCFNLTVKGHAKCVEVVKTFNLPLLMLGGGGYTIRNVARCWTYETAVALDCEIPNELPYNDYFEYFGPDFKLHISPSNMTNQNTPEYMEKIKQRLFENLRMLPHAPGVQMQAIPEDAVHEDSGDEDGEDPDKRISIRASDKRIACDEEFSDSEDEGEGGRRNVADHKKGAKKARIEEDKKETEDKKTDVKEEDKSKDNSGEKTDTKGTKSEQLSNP
Sequence of Histone deacetylase 1 (Q13547 whole entry): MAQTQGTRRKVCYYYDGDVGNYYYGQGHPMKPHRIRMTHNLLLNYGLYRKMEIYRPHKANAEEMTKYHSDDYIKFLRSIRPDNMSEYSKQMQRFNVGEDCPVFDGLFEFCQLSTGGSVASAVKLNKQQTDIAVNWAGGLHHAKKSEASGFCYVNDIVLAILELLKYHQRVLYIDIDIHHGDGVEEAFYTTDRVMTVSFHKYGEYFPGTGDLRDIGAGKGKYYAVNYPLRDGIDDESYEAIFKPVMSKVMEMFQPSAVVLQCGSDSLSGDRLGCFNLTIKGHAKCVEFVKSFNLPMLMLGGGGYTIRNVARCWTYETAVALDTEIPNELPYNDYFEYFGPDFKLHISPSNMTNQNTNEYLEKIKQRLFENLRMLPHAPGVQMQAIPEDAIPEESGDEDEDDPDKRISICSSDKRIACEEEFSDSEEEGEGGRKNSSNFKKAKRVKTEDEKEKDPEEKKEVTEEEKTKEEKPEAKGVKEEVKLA
Sequence of Histone deacetylase 3 (O15379 whole entry): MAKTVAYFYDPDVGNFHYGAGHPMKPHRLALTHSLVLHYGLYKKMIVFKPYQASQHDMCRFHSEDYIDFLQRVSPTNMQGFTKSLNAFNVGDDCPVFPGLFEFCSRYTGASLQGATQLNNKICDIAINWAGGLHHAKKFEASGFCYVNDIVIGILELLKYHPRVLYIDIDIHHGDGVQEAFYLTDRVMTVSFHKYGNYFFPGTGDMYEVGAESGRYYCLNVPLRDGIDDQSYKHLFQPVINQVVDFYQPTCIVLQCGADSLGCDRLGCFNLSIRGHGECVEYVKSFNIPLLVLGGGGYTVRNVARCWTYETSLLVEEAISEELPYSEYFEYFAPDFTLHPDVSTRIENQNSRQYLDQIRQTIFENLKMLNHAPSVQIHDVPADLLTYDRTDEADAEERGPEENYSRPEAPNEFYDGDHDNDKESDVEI

Turning to `O=C(CCCCCCC(=O)Nc1ccc([18F])cc1)NO`, the Drug uptake entry is reported as “Active” in data set [1]; “Active” in [3]; “Active” in [4]; “tde” in [5]; 6 % ID/g in [6]; below 1 % ID/g in data set [7]. The Drug uptake result is “Active” in data set [8], “Active” in data set [9], “Active” in data set [11] and 3 % ID/g in data set [13]. Also, the Ratio came to 1.7 in data set [2] and 1.3 in data set [10]. The half-life in [12] was below 1 min.
`O=C(CCCCCCC(=O)Nc1ccc([19F])cc1)NO`: the concentration for half-maximal inhibition (IC50) (in general, the point on the concentration scale where inhibition reaches its midpoint) came to 0.009 µM in [14], 0.0239 µM in data set [15], 0.0502 µM in [16] and 0.0127 µM in data set [17].
